The list is not random: actives were taken first. Their share in the collection is about 2.7%.
CSN inh: inhibitors of CSN-mediated cullin deneddylation, primary screen, biochemical, fluorescence polarization, uHTS; COP9 signalosome complex subunit 5 (Homo sapiens), Q92905; Purified CSN, SCF-Nedd8-OG deneddylation; inhibition, % at 12.5 µM; actives 0.38% (n = 360,000); AID 651999, 2013;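 active means pattern-corrected inhibition above about 35%, with an unprinted fluorescence ratio check between 0.5 and 1.5, limit read from the data, passing the limit was not always enough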;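 further: 0% = enzyme with substrate and 100% = substrate without enzyme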
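Assay system: HEK293T-derived human Csn5 enzyme; quantity: 0.24 nM enzyme; medium: Tris/NaCl/DTT buffer, pH 7.5; also added: substrate SCFSkp2-Nedd8OG, 10 nM; doses: 12.5 µM compound; schedule: 90 min reaction at room temperature; signal: FP; read-out: % inhibition of substrate cleavage by Csn5; benchmarks: substrate-only high control, full reaction low control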
HNF4A DNA FP: change in binding of human HNF4A to DNA, primary screen, biochemical, fluorescence polarization, FITC-DNA. 1 h. actives 0.3% (n = 360,000). activity change, % at 10 µM. Hepatocyte nuclear factor 4-alpha (Homo sapiens), P41235; in the data active means activity change above about 30%, passing the limit was not always enough
Rpn11 block: Rpn11 (PSMD14) deubiquitinase inhibitors, primary screen, biochemical, fluorescence polarization, uHTS; actives 0.59% (n = 360,000); inhibition, % at 20 µM; human 26S proteasome, Ub4-pepOG fluorescence polarization; 20S core pre-blocked with epoxomicin; AID 588493, 2011; 26S proteasome non-ATPase regulatory subunit 14 (Homo sapiens), O00487;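 active means inhibition at 20 µM, scaled to each plate's controls, above about 33%, limit read from the data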
Target sequence (O00487 whole entry, looked up): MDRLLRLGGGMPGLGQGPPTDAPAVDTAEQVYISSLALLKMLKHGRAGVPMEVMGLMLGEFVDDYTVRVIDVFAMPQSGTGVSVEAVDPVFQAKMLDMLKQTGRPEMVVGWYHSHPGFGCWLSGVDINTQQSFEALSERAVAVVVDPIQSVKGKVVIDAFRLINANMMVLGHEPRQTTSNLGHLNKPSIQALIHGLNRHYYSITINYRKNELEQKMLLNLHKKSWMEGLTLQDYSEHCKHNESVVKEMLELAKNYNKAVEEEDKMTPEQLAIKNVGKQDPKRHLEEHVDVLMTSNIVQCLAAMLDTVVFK
PP1 inh: PP1-alpha phosphatase inhibitors, primary screen, counter-screen for PP5 inhibitor project, biochemical, fluorescence, OMFP substrate, single point; Serine/threonine-protein phosphatase PP1-alpha catalytic subunit (Homo sapiens), P62136; purified PP1alpha; inhibition, % at 6.7 µM; actives 0.9% (n = 320,000); AID 2235, 2010;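 active means inhibition above the mean inhibition of all tested compounds plus 3 SD, computed separately for each screening campaign, cut at about 15% in these data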
Target sequence (P62136 whole entry, looked up): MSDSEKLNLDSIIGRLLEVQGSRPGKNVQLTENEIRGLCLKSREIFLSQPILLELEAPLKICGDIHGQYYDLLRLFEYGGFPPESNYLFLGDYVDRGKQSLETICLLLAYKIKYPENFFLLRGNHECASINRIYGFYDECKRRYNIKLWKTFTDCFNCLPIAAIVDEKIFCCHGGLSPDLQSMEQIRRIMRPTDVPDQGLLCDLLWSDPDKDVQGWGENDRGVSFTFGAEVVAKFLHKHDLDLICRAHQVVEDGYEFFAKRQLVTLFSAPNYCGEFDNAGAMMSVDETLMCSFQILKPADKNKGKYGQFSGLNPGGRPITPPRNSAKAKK
NadD inh: inhibitors of S. aureus NadD, primary screen, biochemical, colorimetric, uHTS; purified NadD enzyme, colorimetric absorbance read-out; inhibition, % at 20 µM; actives 0.78% (n = 360,000); in the data active means inhibition above about 26%
TPT1 inhibitor: Candida albicans TPT1 enzyme inhibitors, primary screen, biochemical, fluorescence polarization. tRNA 2'-phosphotransferase TPT1 (Candida albicans SC5314). recombinant caTPT1, FP RNA substrate dephosphorylation. inhibition, % at 5 µM. actives 0.81% (n = 300,000). AID 1962, 2009;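 active means inhibition above the mean of all tested compounds plus 3 SD, set per screening campaign, cut at about 24% in these data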;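 further: plate controls were DMSO alone for no effect and ferristatin control at 100 nM for full effect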
TPT1 inh confirm: Candida albicans TPT1 inhibitors, confirmation, biochemical, fluorescence polarization, triplicate; inhibition, % at 5 µM; recombinant caTPT1, RNase T1 coupled; actives 74% (n = 2,400); shares compounds with TPT1 inhibitor;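 active means inhibition above the primary screen limit, the mean inhibition of all tested compounds plus 3 SD, cut at about 25% in these data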
RNase T1 counter: RNase T1 inhibitors, counter-screen for TPT1 inhibitor project, biochemical, fluorescence polarization; shares compounds with TPT1 inhibitor; RNase T1 cleavage, 1536-well; inhibition, % at 5 µM; actives 83% (n = 2,400); AID 2153, 2009;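 active means inhibition above the solvent-only control well mean plus 3 SD, limit set per screening run, cut at about 23% in these data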;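 further: plate controls were DMSO wells with enzyme for no effect and wells without RNase T1 for full effect; inhibitors block cleavage so intact labeled substrate keeps polarization high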
The depositor's hits bear a star; · = no result shown.

SMILES	CSN inh	HNF4A DNA FP	Rpn11 block	PP1 inh	NadD inh	TPT1 inhibitor	TPT1 inh confirm	RNase T1 counter
Cc1cc(N)ccc1-n1c(C)ccc1C	5.3	0.9	3.3	2.4	15.4	-3.9	·	·
COC(=O)C1(C)NC(c2ccc(Cl)cc2)C2C(=O)N(c3ccccc3)C(=O)C21 (centres undefined)	-1.6	0.9	-6.7	-4.4	-6.1	81.7*	4.8	5.1
Cc1cccc(C(=O)N[C@H](C(=O)Nc2ccc(C)c(S(=O)(=O)N3CCOCC3)c2)C(C)C)c1	0.7	-7.6	-1.5	·	0.2	·	·	·
O=C(CCNC(=O)c1ccccc1)NNC(=O)c1ccc(F)cc1	0.4	-2.7	5.8	·	-2.2	·	·	·
O=C(O)c1ccc(NS(=O)(=O)/C=C/c2ccccc2)cc1O	-3.4	3.5	1.4	1.3	-1.6	24.4*	3.3	5.5
O=C(O)CNC(=O)CC1S/C(=N/N=C2/NC(=O)CS2)NC1=O (centres undefined)	4.9	20.6	13.7	-2.3	0.9	25.5*	33.0*	45.6*
O=S(=O)(c1cccc(Br)c1)N1CCN(CCc2ccccc2)CC1	0.7	-0.7	2.8	2.8	-3.6	-3.4	·	·
Cc1cc(F)ccc1S(=O)(=O)Nc1ccc(O)c(Sc2ncn[nH]2)c1	-0.5	-3.7	-2.0	0.4	-7.8	4.1	·	·
C=CCn1c(=O)c(C(=O)NC2CC2)c(O)c2cc(OC)c(OC)cc21	-6.3	0.4	0.0	-0.8	-0.9	-0.9	·	·
CC(=O)Nc1ccc(S(=O)(=O)Nc2nc3ccccc3nc2Nc2ccc(N)cc2)cc1	82.7	39.7	·	-7.5	10.5	77.3*	62.0*	69.0*
N#Cc1c(NC(=O)CSc2nnc(-c3ccncc3)n2CC2CCCO2)sc2c1CCCC2 (centres undefined)	1.2	1.5	-2.0	0.1	1.5	115.1*	5.3	7.1
Cc1cc(C)c(NC(=O)CCCn2c(=O)oc3ccccc32)c(C)c1	1.9	0.1	-2.4	3.9	-5.8	·	·	·
COc1ccc(-c2ccc(-c3noc(-c4cccs4)n3)c(OC)n2)cc1	10.2	24.8	·	5.2	-0.4	26.1*	28.3*	38.6*
COc1ccc(N2C(=O)CSC2c2ccc3c(c2)OCO3)c(OC)c1 (centres undefined)	3.7	-3.3	1.1	-3.8	3.9	39.7*	5.2	8.3
C=CCNC(=O)/C(C#N)=C\c1cc(Cl)c(O)c(OCC)c1	-0.5	4.5	19.9	1.0	-1.1	24.8*	34.1*	41.5*
O=C(CN1CCN(S(=O)(=O)c2ccc(Br)cc2)CC1)N/N=C/c1ccc(Br)s1	0.7	3.8	3.6	2.1	3.3	29.9*	13.9	16.0
CN(C)c1ccc(/C=C2\C(=N)N3C(=NC2=O)Sc2cc(S(C)(=O)=O)ccc23)cc1	·	·	·	-4.0	·	122.0*	87.9*	86.0*
Cc1c(C(=O)O)sc2nc(/C=C/c3cccc(F)c3)[nH]c(=O)c12	1.1	-2.8	-6.1	-5.9	1.5	-2.2	·	·
N#C/C(=C/c1ccc(-c2cc(C(=O)O)cc(C(=O)O)c2)o1)c1nc2ccccc2s1	·	·	·	9.7	·	141.1*	141.3*	132.9*
CC(=O)c1ccccc1NC(=O)COC(=O)CN1C(=O)C2CCCCC2C1=O (centres undefined)	4.7	0.3	2.4	5.3	-3.1	·	·	·
COc1cccc(C2Oc3ccccc3C3CC(c4cccs4)=NN32)c1 (centres undefined)	7.0	5.0	31.7	-3.2	-0.7	61.2*	32.6*	45.8*
CCOc1ccccc1OCCCC(=O)N(CC)CC(=O)Nc1ccc(NC(C)=O)cc1	0.1	-2.1	-6.1	-3.3	-5.6	1.8	·	·
C[C@H](CO)N1C[C@H](C)[C@@H](CN(C)S(=O)(=O)c2ccc(F)cc2)Oc2ccc(NC(=O)C3CCCCC3)cc2C1=O	-1.1	1.4	1.9	·	6.8	·	·	·
CCOC(=O)c1c(/N=C/N(C)C)sc(C)c1C	4.1	0.7	8.0	-6.1	-4.7	-0.3	·	·
O=C1/C(=C/N(C(=O)c2ccco2)c2ccc(Br)cc2)Sc2ccccc21	21.1	13.7	51.6*	-1.8	8.0	70.3*	71.0*	84.8*
SMILES	CSN inh	HNF4A DNA FP	Rpn11 block	PP1 inh	NadD inh	TPT1 inhibitor	TPT1 inh confirm	RNase T1 counter
COc1ccccc1NS(=O)(=O)c1cc([N+](=O)[O-])ccc1N/N=C/c1sc(N2CCOCC2)nc1-c1ccccc1	53.5*	74.5*	·	-4.9	36.6*	96.6*	110.8*	110.5*
Nc1nc(SCC(=O)Nc2ccc3c(c2)OCO3)n[nH]1	1.0	-0.6	1.1	-3.8	-0.1	40.6*	2.0	3.1
Cc1ccc(C(=O)CSc2nn3c(=O)c(C(C)(C)C)nnc3s2)cc1	5.3	-3.9	6.3	2.6	2.5	31.8*	3.3	6.1
O=C(NCc1cccc(Cl)c1)c1cccc2c(-c3cccnc3)coc12	1.0	6.1	-7.0	·	4.2	·	·	·
O=C(N/N=C/c1cc(Cl)cc(Cl)c1O)c1ccncc1	28.8	4.1	·	6.5	-5.1	40.0*	37.5*	49.4*
COc1cc2c(Cc3ccccc3)cncc2cc1O	1.0	-0.2	-14.0	·	1.2	·	·	·
O=c1c2ccccc2c(/C=N/n2cnnc2)c(O)n1-c1ccccc1	5.7	-0.1	26.7	0.5	11.0	15.4	·	·
O=C(N/N=C/c1cc(Br)cc(Br)c1O)c1cccc(S(=O)(=O)N2CCOCC2)c1	96.6	84.7	·	-1.2	34.8*	47.9*	55.0*	53.5*
CCOc1ccc(C(=O)Nc2cc(-c3nc4ccccc4[nH]3)ccc2C)cc1[N+](=O)[O-]	4.2	-0.5	-4.1	-1.3	11.5	-5.1	·	·
COc1cc(OC)cc(-c2c(C#Cc3ccsc3)c3cc(-c4ccc5c(c4)OCO5)ccc3n2C)c1	1.8	5.5	26.6	·	15.0	·	·	·
COc1cc(C(=O)N(C)CC(=O)Nc2cccc(F)c2)ccc1OCc1ccccc1	2.3	-1.5	2.5	-1.7	-7.6	2.9	·	·
O=C(Cc1csc(Nc2nc(=S)[nH]c3ccccc23)n1)NCc1ccccc1Cl	8.1	3.7	4.2	-0.9	-3.1	-2.2	·	·
N#Cc1c(C#N)c(SSc2c(C#N)c(C#N)c(N)n2-c2ccccc2)n(-c2ccccc2)c1N	-4.5	-0.1	2.0	·	10.7	·	·	·
CCc1nc2ccc(C(=O)N3CCCC(C(N)=O)C3)cn2c1N(C)Cc1ccc(OC)cc1 (centres undefined)	-2.3	3.1	-4.6	·	-0.3	·	·	·

Screens: PubChem, several laboratories
